An excerpt weighted towards active compounds, which were near 2.8% of everything screened.
NPY-Y1 antag = blocks the human neuropeptide Y Y1 receptor. P25929. HEK293-CNG Y1 cells, membrane potential fluorescence; NPY at EC95, then isoproterenol. inhibition, % at 3.6 µM. hit rate 1% among 200,000;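 active = inhibition above the campaign mean inhibition of all tested compounds plus 3 SD, cut at about 20% in these data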;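 also: 0% = DMSO wells given NPY plus isoproterenol and 100% = isoproterenol alone without NPY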
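Material: HEK293 cells with Y1 receptor plus CNG channel; times: compound incubation 1 h at room temperature, readout 45 min post-stimulation; signal: fluorescence, membrane potential probe; read-out basis: fluorescence ratio normalized to % inhibition between controls; benchmarks: full-block control isoproterenol-only wells, zero-block control NPY plus isoproterenol wells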
EP2 mod = modulators of human EP2 prostaglandin E2 receptor | EP2-expressing cells, cAMP HTRF FRET, PGE2 co-stimulation | induction, % at 25 µM | hit rate 0.83% among 260,000 | AID 940;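 active = compounds whose cAMP rise, as percent of the full-agonist control response, exceeds 60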;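 also: rat C6 glioma line stably carrying human EP2 under a CMV promoter; the protocol text gives 20 µM as final concentration; 100% = response of wells given 1 µM PGE2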
Target sequence (P43116 whole entry, looked up): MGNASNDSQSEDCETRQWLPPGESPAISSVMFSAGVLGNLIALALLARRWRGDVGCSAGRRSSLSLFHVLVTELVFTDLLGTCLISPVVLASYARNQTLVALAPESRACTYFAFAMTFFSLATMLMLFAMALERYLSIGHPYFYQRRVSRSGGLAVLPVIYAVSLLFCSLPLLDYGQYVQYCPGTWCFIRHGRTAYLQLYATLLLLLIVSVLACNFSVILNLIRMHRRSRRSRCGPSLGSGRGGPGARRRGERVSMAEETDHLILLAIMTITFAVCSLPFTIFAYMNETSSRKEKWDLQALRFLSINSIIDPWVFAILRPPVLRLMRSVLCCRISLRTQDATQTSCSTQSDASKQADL
NPY2 pot ag = human NPY-Y2 potentiation or agonism, primary screen | P49146 | cells expressing NPY-Y2, potentiator/agonist read-out | activation, % at 3.6 µM | hit rate 0.45% among 220,000 | AID 1359; in the data active = activation above about 27%;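 also: cells stimulated with NPY near EC25 plus isoproterenol at EC100; 0% = vehicle plus submaximal agonist and 100% = vehicle plus saturating agonist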
Target sequence (P49146 whole entry, looked up): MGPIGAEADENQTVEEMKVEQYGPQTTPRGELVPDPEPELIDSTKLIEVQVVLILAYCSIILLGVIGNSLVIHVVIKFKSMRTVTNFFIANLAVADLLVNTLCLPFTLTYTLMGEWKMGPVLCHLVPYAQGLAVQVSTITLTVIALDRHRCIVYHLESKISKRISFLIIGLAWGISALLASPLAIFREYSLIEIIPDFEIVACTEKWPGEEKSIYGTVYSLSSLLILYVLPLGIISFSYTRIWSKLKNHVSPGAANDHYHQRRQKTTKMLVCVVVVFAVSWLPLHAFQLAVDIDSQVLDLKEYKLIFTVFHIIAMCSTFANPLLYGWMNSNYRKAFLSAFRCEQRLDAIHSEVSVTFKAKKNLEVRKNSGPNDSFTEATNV
NPY-Y2 antag = blocks the human neuropeptide Y Y2 receptor; hit rate 0.99% among 140,000; P49146; NPY-Y2 expressing cells, antagonist mode; inhibition, % at 2.7 µM; in the data active = inhibition above about 17%;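 also: 0% = vehicle with agonist challenge and 100% = reference antagonist with challenge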
PGE2 EP2 inh = blocks the human prostaglandin E2 receptor EP2; inhibition, % at 25 µM; C6 glioma cells expressing human EP2, cAMP TR-FRET; cells stimulated with saturating PGE2; hit rate 0.52% among 260,000; P43116;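 active = percent inhibition above 40 after rounding to a whole number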;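 also: rat C6 glioma host cells with rolipram phosphodiesterase inhibitor present; the protocol text gives 20 µM as final concentration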
NPY-Y1 PAM-ag = human NPY-Y1 potentiation or agonism, primary screen. P25929. NPY-Y1 expressing cells, potentiator/agonist activation. activation, % at 3.6 µM. hit rate 0.37% among 220,000. AID 1304; in the data active = activation above about 33%, passing the limit was not always enough;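 also: cells stimulated with NPY at EC10 then isoproterenol at EC100; 0% = low agonist plus stimulus and 100% = saturating agonist plus stimulus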
NPY-Y2 pot conf = confirmation of human NPY-Y2 receptor potentiators or agonists. cell-based NPY-Y2 potentiator/agonist assay. shares compounds with NPY2 pot ag. hit rate 20% among 450. AID 1539. activation, % at 3.6 µM; in the data active = activation above about 33%
NPY-Y1 potentiator = potentiates or activates NPY-Y1, counter-screen for NPY-Y2 hits; activation, % at 3.6 µM; shares compounds with NPY2 pot ag; hit rate 20% among 450; Y1 HEK293-CNG cells, membrane potential fluorescence; in the data active = activation above about 45%;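 also: cells stimulated with submaximal NPY then isoproterenol with phosphodiesterase inhibitor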
NPY-Y1 agonist 2 = human NPY-Y1 agonism as NPY-Y2 potentiator counter-screen. shares compounds with NPY2 pot ag. HEK293 Y1-CNGC, membrane potential fluorescence. activation, % at 3.6 µM. hit rate 37% among 450;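 active = activation above the mean of DMSO-only control wells plus 3 SD, cut at about 18% in these data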;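 also: cells stimulated with 1 µM isoproterenol plus the PDE inhibitor Ro 20-1724; 0% = isoproterenol with DMSO and no NPY and 100% = 40 nM NPY; Y1 agonists lower the membrane potential dye signal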
CNGC inhibitor = counter-screen for NPY-Y2 potentiators: inhibitors of CNG channel activity; shares compounds with NPY2 pot ag; HEK293-CNG parental, isoproterenol cAMP, membrane potential fluorescence; inhibition, % at 3.6 µM; hit rate 32% among 450; AID 1703;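 active = inhibition above the control-well mean plus 3 SD of those wells, cut at about 22% in these data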;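 also: 0% = DMSO with isoproterenol and 100% = DMSO without isoproterenol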
Y2 agonist ctr = NPY-Y2 agonism, counter-screen for Y2 potentiators | HEK293 Y2/CNGC cells, membrane potential fluorescence, agonist mode | activation, % at 3.6 µM | shares compounds with NPY2 pot ag | hit rate 56% among 450;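 active = activation above the mean of solvent-only control wells plus 3 SD, cut at about 10% in these data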;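 also: cells stimulated by isoproterenol with no NPY added so direct agonism is tested; 0% = DMSO with isoproterenol alone and 100% = NPY at EC100 plus isoproterenol; agonism lowers probe fluorescence through less cAMP and CNG channel opening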
The depositor's hits bear a star; nt = no result shown.

SMILES	NPY-Y1 antag	EP2 mod	NPY2 pot ag	NPY-Y2 antag	PGE2 EP2 inh	NPY-Y1 PAM-ag	NPY-Y2 pot conf	NPY-Y1 potentiator	NPY-Y1 agonist 2	CNGC inhibitor	Y2 agonist ctr
O=C(c1ccc2c(c1)OCCO2)N1CCC(O)(c2cccnc2)CC1	nt	-1	nt	nt	2	nt	nt	nt	nt	nt	nt
N#C/C(=C(/O)c1cccc(F)c1)c1nc2ccccc2s1	nt	-12	103*	nt	6	11	-2	-14	-15	-9	4
Cc1occc1-c1nnc(SCC(=O)N2CCCC2)n1-c1ccc(F)cc1	nt	3	nt	nt	11	nt	nt	nt	nt	nt	nt
COc1ccc2c(c1OC)CN1CCc3cc4c(cc3[C@@H]1[C@@H]2O)OCO4	-1	1	20	0	8	-4	nt	nt	nt	nt	nt
Cc1cc(-c2cncnc2C2CCCN(C(=O)c3cnn(C(C)C)c3)C2)on1 (centres undefined)	nt	-19	nt	nt	nt	nt	nt	nt	nt	nt	nt
CCCNC(=O)Cn1ncc2c3sc(C)cc3n(CC)c2c1=O	nt	-21	nt	nt	nt	nt	nt	nt	nt	nt	nt
Cc1ccc(C(=O)N2CC3(C)CN(C(=O)c4ccc(C)cc4)CC(C)(C2)C3=O)cc1	2	-19	30*	0	2	14	-2	0	0	-3	-6
Cc1ccc(NS(=O)(=O)c2cccc(C(=O)Nc3c(C)n(C)n(-c4ccccc4)c3=O)c2)cc1	nt	-4	58*	nt	8	-18	-3	-2	-11	0	-1
COc1ccc(NC(=S)NC(NC(=O)c2cccc(Cl)c2)C(Cl)(Cl)Cl)c([N+](=O)[O-])c1 (centres undefined)	-9	-36	37*	-8	9	39	22	33	20*	20	33*
CC(C)OC(=O)C(C)Nc1n[nH]c(=S)[nH]c1=O (centres undefined)	2	-46	73*	nt	105*	3	1	-2	10	-1	11*
COc1cc(C(=S)N2CCN(c3ccccc3Cl)CC2)cc(O)c1O	2	-21	31*	nt	8	16	0	8	-1	7	23*
N#CC(C#N)=C(Nc1ccc(F)cc1)SCc1cccc(F)c1	8	-19	37*	3	16	4	-4	-37	-25	-17	2
COc1ccc(CCNc2c(-c3cnn(C)c3C)nc3cnccn23)cc1OC	nt	-39	nt	nt	nt	nt	nt	nt	nt	nt	nt
CCN1C(=O)C2(C(C#N)=C(N)Oc3n[nH]c(-c4ccc(Cl)cc4)c32)c2ccccc21 (centres undefined)	-7	33	39*	5	4	31	44*	58*	51*	24*	36*
COc1ccccc1NC(=O)c1sc(NC(=O)c2cccs2)c(C#N)c1C	nt	-30	nt	nt	30	nt	nt	nt	nt	nt	nt
CC[C@H](Cn1nc(-c2cccs2)ccc1=O)NC(=O)Cc1nc2nc(C)cc(C)n2n1	nt	-9	nt	nt	nt	nt	nt	nt	nt	nt	nt
CC1=NC(=O)C(N=Nc2ccccc2C(=O)O)N1c1ccccc1 (centres undefined)	-4	12	30*	nt	11	30	21	29	10	-1	15*
Oc1ccc(Cl)cc1Cc1cc(Cl)ccc1O	-8	-16	62*	-4	11	65	39*	35	36*	28*	32*
CCN(CC)CC(O)Cn1c2ccccc2c2ccccc21 (centres undefined)	-4	4	38*	5	12	43	38*	32	29*	-2	41*
CCC(CC)COC(=O)C(C#N)c1nc2ccccc2nc1N1CCN(CC)CC1 (centres undefined)	-2	9	31*	8	5	26	52*	57*	33*	46*	64*
Cc1nc(C(=O)Nc2cc(Cl)ccc2Cl)nn1-c1cc(OC(C)C)c(Cl)cc1Cl	-1	12	-8	2	6	-15	nt	nt	nt	nt	nt
OCC1(CCCc2ccccc2)CCN(Cc2cc(F)ccc2F)CC1	10	-39	-15	nt	9	4	nt	nt	nt	nt	nt
COc1cc2cc(C)c(SCC(=O)NNC(=O)c3ccc(C)cc3)nc2cc1OC	nt	-4	nt	nt	12	nt	nt	nt	nt	nt	nt
CCOC(=O)c1cc2occc2n1Cc1c(F)cccc1Cl	3	44	11	7	19	-29	nt	nt	nt	nt	nt
NC(=O)c1ccc2nc(NC(=O)c3ccc(N)cc3)sc2c1	-5	-81	31*	nt	4	23	11	14	18*	16	18*
SMILES	NPY-Y1 antag	EP2 mod	NPY2 pot ag	NPY-Y2 antag	PGE2 EP2 inh	NPY-Y1 PAM-ag	NPY-Y2 pot conf	NPY-Y1 potentiator	NPY-Y1 agonist 2	CNGC inhibitor	Y2 agonist ctr
Cc1cc(N)c2ccccc2[n+]1CCCCCCCCCC[n+]1c(C)cc(N)c2ccccc21	nt	21	nt	nt	9	nt	nt	nt	nt	nt	nt
Cc1ccc(C2(O)CCN(Cc3[nH]c4ccccc4c3C)CC2)cc1	nt	-107	nt	nt	16	nt	nt	nt	nt	nt	nt
CC(C)CC(NC(=O)c1ccc(Cl)cc1)C(=O)OCc1cc([N+](=O)[O-])cc2c1OCOC2 (centres undefined)	-8	12	28*	2	14	22	0	-2	-10	-3	18*
CCOC(=O)c1c(C)[nH]c(C(=O)COC(=O)c2ccc(O)cc2)c1C	nt	-15	45*	nt	16	8	-9	-16	-13	-11	-3
CCCOC(=O)NC(CC)COC(=O)Nc1cccc(C)c1C (centres undefined)	4	-27	33*	4	18	12	-5	-1	-2	-4	5
CO[C@H]1/C=C/O[C@@]2(C)Oc3c(C)c(O)c4c(O)c(c(C=NN5CCN(C)CC5)c(O)c4c3C2=O)NC(=O)/C(C)=C\C=C\C(C)[C@H](O)[C@@H](C)[C@@H](O)[C@@H](C)[C@@H](OC(C)=O)[C@@H]1C (some centres undefined)	nt	-4	nt	nt	11	nt	nt	nt	nt	nt	nt
CCOC(=O)C1=C(COCCN)NC(C)=C(C(=O)OC)C1c1ccccc1Cl (centres undefined)	nt	5	nt	nt	24	nt	nt	nt	nt	nt	nt
CC(=O)Nc1ccc2nc(NC(=O)c3ccc4ccccc4c3)sc2c1	nt	-44	nt	nt	9	nt	nt	nt	nt	nt	nt
COc1cc(C2=Nc3ccc(Br)cc3C(c3ccccc3)N2CC(=O)NN)cc(OC)c1OC (centres undefined)	nt	1	13	nt	5	9	nt	nt	nt	nt	nt
Nc1nnc(CC(=O)Nc2ccccc2)s1	nt	48	47*	nt	4	18	-5	-6	-8	-2	-11
COc1ccc(Cn2cnc3c(NS(C)(=O)=O)c(C)c(C)cc32)cc1	2	7	35*	6	6	19	13	28	13	22	21*

Compound activity: PubChem BioAssay, several laboratories
